Experimental data published in ChEMBL document CHEMBL1147981, “Small molecule activators of SIRT1 as therapeutics for the treatment of type 2 diabetes” (Nature, 2007).
The source made the active and inactive calls. No cut-off for these calls is given here.

Columns and labels:
[1] = species: Mus musculus; test: Reduction of insulin level in chow-fed C57BL/6 mouse; type: functional, organism-based
[2] = test system: Mus musculus; test: Reduction of blood glucose level in diabetic Lep ob/ob mouse model at 1000 mg/kg, po after 3 weeks; type: functional, organism-based; design: dose 1000 mg/kg
Method in brief: (§1)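 ob/ob mice received at 6 weeks, kept on 60%-fat diet from at least one week before study; ~40-45 g; grouped by body weight and glucose; once-daily oral gavage in 2% HPMC + 0.2% DOSS. One-way ANOVA with Dunnett's test vs control, p<0.05.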

[3] = test system: Mus musculus; test: Reduction of blood glucose level in DIO C57BL/6 mouse model at 500 mg/kg, po after 4 weeks; type: functional, organism-based; design: dose 500 mg/kg
Method in brief: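 Male C57BL/6 mice, started at nine weeks, fed 60%-fat diet until mean weight ~40 g; 6-10 per group; once-daily oral gavage in 2% HPMC + 0.2% DOSS. Fed glucose at 2, 4, 6, 8, 10 weeks; IPGTT after 5 weeks; ITT after 10 weeks. One-way ANOVA with Dunnett's test vs control, p<0.05.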

[4] = biological target: T1, NAD-dependent protein deacetylase sirtuin-1 (Homo sapiens) (UniProt Q96EB6); test: Activation of human SIRT1 assessed as decrease in Km of enzyme for acetylated peptide substrate by mass spectrometry assay
T1 sequence (whole entry): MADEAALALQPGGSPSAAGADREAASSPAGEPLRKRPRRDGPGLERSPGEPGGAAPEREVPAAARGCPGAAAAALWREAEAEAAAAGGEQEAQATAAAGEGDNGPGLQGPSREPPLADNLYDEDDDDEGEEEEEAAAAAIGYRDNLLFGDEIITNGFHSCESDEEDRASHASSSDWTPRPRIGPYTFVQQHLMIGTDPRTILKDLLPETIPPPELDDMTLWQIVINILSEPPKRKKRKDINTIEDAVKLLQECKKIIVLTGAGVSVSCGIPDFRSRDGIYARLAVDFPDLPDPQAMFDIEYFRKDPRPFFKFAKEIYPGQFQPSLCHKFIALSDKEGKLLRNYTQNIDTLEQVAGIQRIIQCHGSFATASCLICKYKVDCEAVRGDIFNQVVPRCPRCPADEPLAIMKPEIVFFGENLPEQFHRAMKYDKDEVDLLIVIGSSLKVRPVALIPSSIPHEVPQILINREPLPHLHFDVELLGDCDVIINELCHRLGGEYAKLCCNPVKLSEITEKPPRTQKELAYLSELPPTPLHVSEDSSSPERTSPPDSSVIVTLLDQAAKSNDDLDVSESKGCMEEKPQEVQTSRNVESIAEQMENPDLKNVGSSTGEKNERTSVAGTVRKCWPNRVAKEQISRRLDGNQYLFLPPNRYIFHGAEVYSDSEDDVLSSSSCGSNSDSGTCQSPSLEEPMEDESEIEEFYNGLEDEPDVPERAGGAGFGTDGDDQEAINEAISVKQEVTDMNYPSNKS

[5] = test system: Mus musculus; test: Effect on body weight in diabetic Lep ob/ob mouse model at 1000 mg/kg, po; type: functional, organism-based; design: dose 1000 mg/kg; method in brief: as §1
[6] = biological target: T1, NAD-dependent protein deacetylase sirtuin-1 (Homo sapiens); test: Activation of human SIRT1-D (219-664) construct by mass spectrometry assay relative to control
[7] = biological target: T1, NAD-dependent protein deacetylase sirtuin-1 (Homo sapiens); test: Activation of human SIRT1-F (230-664) construct by mass spectrometry assay relative to control
[8] = biological target: T1, NAD-dependent protein deacetylase sirtuin-1 (Homo sapiens); test: Activation of human SIRT1-G (235-664) construct by mass spectrometry assay relative to control
[9] = biological target: T1, NAD-dependent protein deacetylase sirtuin-1 (Homo sapiens); test: Activation of human SIRT1-H (240-664) construct by mass spectrometry assay relative to control
[10] = biological target: T1, NAD-dependent protein deacetylase sirtuin-1 (Homo sapiens); test: Activation of human SIRT1 expressed in Escherichia coli BL21 by mass spectrometry assay
[11] = biological target: T2, NAD-dependent protein deacetylase sirtuin-2 (Homo sapiens, UniProt Q8IXJ6); test: Activation of SIRT2 by mass spectrometry assay
T2 sequence (Q8IXJ6 whole entry): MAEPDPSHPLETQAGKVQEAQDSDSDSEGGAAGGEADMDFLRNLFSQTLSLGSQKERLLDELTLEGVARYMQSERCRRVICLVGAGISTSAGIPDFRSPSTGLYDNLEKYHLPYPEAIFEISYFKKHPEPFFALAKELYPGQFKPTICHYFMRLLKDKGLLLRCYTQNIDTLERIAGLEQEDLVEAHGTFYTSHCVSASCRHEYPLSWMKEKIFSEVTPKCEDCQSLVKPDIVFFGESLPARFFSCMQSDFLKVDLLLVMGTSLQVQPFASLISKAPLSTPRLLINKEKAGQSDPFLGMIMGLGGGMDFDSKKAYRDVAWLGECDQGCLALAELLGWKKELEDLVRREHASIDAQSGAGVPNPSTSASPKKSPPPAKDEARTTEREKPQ

[12] = biological target: T3, NAD-dependent protein deacetylase sirtuin-3, mitochondrial (Homo sapiens, UniProt Q9NTG7); test: Activation of SIRT3 by mass spectrometry assay
T3 sequence (Q9NTG7 whole entry): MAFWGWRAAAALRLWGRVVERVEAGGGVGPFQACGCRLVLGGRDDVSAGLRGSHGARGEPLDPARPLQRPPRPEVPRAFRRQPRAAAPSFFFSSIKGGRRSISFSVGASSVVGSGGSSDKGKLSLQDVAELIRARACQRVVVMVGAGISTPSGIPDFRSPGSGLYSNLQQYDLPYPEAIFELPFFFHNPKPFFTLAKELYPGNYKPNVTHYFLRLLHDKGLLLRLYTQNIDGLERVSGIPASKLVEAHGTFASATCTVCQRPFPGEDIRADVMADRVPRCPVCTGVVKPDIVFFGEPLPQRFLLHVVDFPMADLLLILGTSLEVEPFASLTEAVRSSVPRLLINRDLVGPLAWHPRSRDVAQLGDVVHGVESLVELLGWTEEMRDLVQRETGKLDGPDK

[13] = biological target: T1, NAD-dependent protein deacetylase sirtuin-1 (Homo sapiens); test: Activation of SIRT1 in human U2OS cells assessed as decrease in p53 deacetylation level at 100 uM; type: cell-based
Method in brief: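 U-2 OS cells plated at 1.5 X 10⁴ cells/well; compounds (DMSO) added after 24 h, then doxorubicin (1 μg/ml final) to induce p53. Replicate plates were co-treated with a SIRT1-specific inhibitor. Cells were fixed, permeabilized and immunostained for Ac-Lys382-p53 and beta-tubulin, with infrared scanning. Signals were background-corrected, normalized to tubulin, then to vehicle (% acetylated p53).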

[14] = biological target: T1, NAD-dependent protein deacetylase sirtuin-1 (Homo sapiens); test: Activation of human SIRT1-A (156-664) construct by mass spectrometry assay relative to control
[15] = biological target: T1, NAD-dependent protein deacetylase sirtuin-1 (Homo sapiens); test: Activation of human SIRT1-B (172-664) construct by mass spectrometry assay relative to control
[16] = biological target: T1, NAD-dependent protein deacetylase sirtuin-1 (Homo sapiens); test: Activation of human SIRT1-C construct by mass spectrometry assay relative to control
[17] = biological target: T1, NAD-dependent protein deacetylase sirtuin-1 (Homo sapiens); test: Activation of human SIRT1-E (225-664) construct by mass spectrometry assay relative to control

Structure (SMILES): Oc1ccc(/C=C/c2cc(O)cc(O)c2)cc1 [RESVERATROL]
- Activity [1]: Active
- Activity [2]: Active
- Activity [3]: Active
- Activity [4]: Active
- Activity [5]: inactive
- Activity [6]: 1.3
- Activity [7]: 1.1
- Activity [8]: 1.2
- Activity [9]: 1.2
- Activity [10]: 201%
- EC50 [11]: > 300 µM
- EC50 [12]: > 300 µM
- Activity [13]: Active
- Activity [14]: 1.8
- Activity [15]: 1.7
- Activity [16]: 1.9
- Activity [17]: 1.3
